Test results: PMC4083586 (Biotechnology journal, 2011)

Test system: porcine parvovirus (PPV)
Assay: PPV removal by peptide-resin columns from 7.5% human blood plasma
Type: binding, porcine parvovirus (PPV) NADL-2 strain
Conditions: Figure 3B
Procedure, shortened: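 Peptides on resin at 0.10 mmol/g dry resin with a four-unit ethylene oxide spacer; 0.5 ml settled resin in PBS per column; acetylated control. About 5 log₁₀ (MTT/ml) PPV was pumped at 0.1 ml/min. Fractions of 0.5 ml (one column volume) were titered by MTT assay on PK-13 cells. Clearance over five column volumes was expressed relative to a reference trimer ligand (100%). Duplicates.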

## YKLKYY
  PPV clearance of the first five column volumes, ranking among ligands: highest virus clearance
